Results reported in ChEMBL document CHEMBL1649343, “Pulicatins A-E, neuroactive thiazoline metabolites from cone snail-associated bacteria” (J Nat Prod, 2010).
One block for each compound: values may come before it. Calls of active or inactive are those of the source. The calls are words filed in the database; no cut-off is given here.

Assays:
[1] = target: 5-hydroxytryptamine receptor 2B (Mus musculus) (UniProt Q02152); assay: Increase of 5HT2B receptor-mediated KCL-induced intracellular calcium influx in mouse DRG neurons at 20 ug/ml; type: functional, cell-based
Outline: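 Dorsal root ganglia cells from the cervical and lumbar regions of mice were loaded with Fura-2 AM and imaged individually by fluorescence microscopy at 20 to 25 °C. After baseline, cells were given 25 mM KCl and washed. After return to baseline, compound was applied at 20 µg/mL, then replaced with 25 mM KCl while intracellular Ca2+ was monitored.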

[2] = target: Histamine H1 receptor (Homo sapiens) (UniProt P35367); assay: Binding affinity to human histamine H1 receptor by radioligand displacement assay
[3] = target: Kappa-type opioid receptor (Homo sapiens) (UniProt P41145); assay: Binding affinity to human kappa opioid receptor by radioligand displacement assay
[4] = target: T1, 5-hydroxytryptamine receptor 1A (Homo sapiens) (UniProt P08908); assay: Binding affinity to human 5HT1A receptor at 10 uM by radioligand displacement assay
T1 sequence (whole entry): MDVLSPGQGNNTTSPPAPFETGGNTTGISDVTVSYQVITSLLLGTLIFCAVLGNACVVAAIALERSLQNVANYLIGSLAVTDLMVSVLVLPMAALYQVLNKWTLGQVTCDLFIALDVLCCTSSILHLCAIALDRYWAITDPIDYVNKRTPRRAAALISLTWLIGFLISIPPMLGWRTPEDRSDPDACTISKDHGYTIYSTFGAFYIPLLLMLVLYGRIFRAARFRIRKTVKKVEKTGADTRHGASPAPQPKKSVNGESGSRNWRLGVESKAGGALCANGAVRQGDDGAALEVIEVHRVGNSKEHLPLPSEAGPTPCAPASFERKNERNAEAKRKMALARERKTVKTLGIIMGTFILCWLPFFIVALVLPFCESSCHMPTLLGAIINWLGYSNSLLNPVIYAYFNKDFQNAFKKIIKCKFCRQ
Outline: (§1)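 Primary screen run by the PDSP/NIMH across a 46-target panel. Each compound was tested at a final concentration of 10 µM by radioligand displacement, and initial hits were obtained from this screen.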

[5] = target: 5-hydroxytryptamine receptor 1B (Homo sapiens) (UniProt P28222); assay: Binding affinity to human 5HT1B receptor at 10 uM by radioligand displacement assay; outline: as §1
[6] = target: 5-hydroxytryptamine receptor 1D (Homo sapiens) (UniProt P28221); assay: Binding affinity to human 5HT1D receptor at 10 uM by radioligand displacement assay; outline: as §1
[7] = target: 5-hydroxytryptamine receptor 1E (Homo sapiens) (UniProt P28566); assay: Binding affinity to human 5HT1E receptor at 10 uM by radioligand displacement assay; outline: as §1
[8] = target: 5-hydroxytryptamine receptor 2A (Homo sapiens) (UniProt P28223); assay: Binding affinity to human 5HT2A receptor at 10 uM by radioligand displacement assay; outline: as §1
[9] = target: T2, 5-hydroxytryptamine receptor 2C (Homo sapiens) (UniProt P28335); assay: Binding affinity to human 5HT2C receptor at 10 uM by radioligand displacement assay; outline: as §1
T2 sequence (whole entry): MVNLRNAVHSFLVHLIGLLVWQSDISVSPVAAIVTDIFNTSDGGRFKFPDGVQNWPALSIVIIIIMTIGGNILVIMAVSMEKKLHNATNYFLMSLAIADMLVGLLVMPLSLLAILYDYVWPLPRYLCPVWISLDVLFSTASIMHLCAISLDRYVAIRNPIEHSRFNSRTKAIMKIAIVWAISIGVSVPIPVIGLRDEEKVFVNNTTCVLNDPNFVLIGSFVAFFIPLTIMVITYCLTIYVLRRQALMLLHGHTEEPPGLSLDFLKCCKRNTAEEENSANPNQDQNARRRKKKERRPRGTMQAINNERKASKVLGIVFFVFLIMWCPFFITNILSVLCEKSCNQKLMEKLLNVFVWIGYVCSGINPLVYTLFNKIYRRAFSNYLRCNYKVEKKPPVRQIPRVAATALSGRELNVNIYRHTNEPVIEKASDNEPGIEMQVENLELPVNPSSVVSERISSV

[10] = target: T3, 5-hydroxytryptamine receptor 3A (Homo sapiens) (UniProt P46098); assay: Binding affinity to human 5HT3 receptor at 10 uM by radioligand displacement assay; outline: as §1
T3 sequence (whole entry): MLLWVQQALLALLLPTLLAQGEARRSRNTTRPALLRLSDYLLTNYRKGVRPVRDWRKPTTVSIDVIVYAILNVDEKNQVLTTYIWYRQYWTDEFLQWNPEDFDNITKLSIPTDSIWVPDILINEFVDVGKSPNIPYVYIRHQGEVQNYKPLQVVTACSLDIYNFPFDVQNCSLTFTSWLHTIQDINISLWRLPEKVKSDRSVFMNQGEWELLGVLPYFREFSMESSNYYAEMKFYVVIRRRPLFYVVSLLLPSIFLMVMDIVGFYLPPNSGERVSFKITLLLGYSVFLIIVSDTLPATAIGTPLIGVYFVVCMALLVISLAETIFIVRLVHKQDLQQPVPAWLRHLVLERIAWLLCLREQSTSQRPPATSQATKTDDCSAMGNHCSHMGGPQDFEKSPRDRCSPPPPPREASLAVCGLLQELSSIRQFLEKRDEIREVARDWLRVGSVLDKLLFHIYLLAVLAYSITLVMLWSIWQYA

[11] = target: 5-hydroxytryptamine receptor 4 (Homo sapiens) (UniProt Q13639); assay: Binding affinity to human 5HT4 receptor at 10 uM by radioligand displacement assay; outline: as §1
[12] = target: 5-hydroxytryptamine receptor 5A (Homo sapiens) (UniProt P47898); assay: Binding affinity to human 5HT5A receptor at 10 uM by radioligand displacement assay; outline: as §1
[13] = target: 5-hydroxytryptamine receptor 6 (Homo sapiens) (UniProt P50406); assay: Binding affinity to human 5HT6 receptor at 10 uM by radioligand displacement assay; outline: as §1
[14] = target: 5-hydroxytryptamine receptor 7 (Homo sapiens) (UniProt P34969); assay: Binding affinity to human 5HT7 receptor at 10 uM by radioligand displacement assay; outline: as §1
[15] = species: Homo sapiens; assay: Selectivity ratio of Ki for human 5HT1A receptor to Ki for human 5HT2B receptor
[16] = species: Homo sapiens; assay: Selectivity ratio of Ki for human 5HT1B receptor to Ki for human 5HT2B receptor
[17] = species: Homo sapiens; assay: Selectivity ratio of Ki for human 5HT1D receptor to Ki for human 5HT2B receptor
[18] = species: Homo sapiens; assay: Selectivity ratio of Ki for human 5HT1E receptor to Ki for human 5HT2B receptor
[19] = species: Homo sapiens; assay: Selectivity ratio of Ki for human 5HT2A receptor to Ki for human 5HT2B receptor
[20] = species: Homo sapiens; assay: Selectivity ratio of Ki for human 5HT2C receptor to Ki for human 5HT2B receptor
[21] = species: Homo sapiens; assay: Selectivity ratio of Ki for human 5HT3 receptor to Ki for human 5HT2B receptor
[22] = species: Homo sapiens; assay: Selectivity ratio of Ki for human 5HT4 receptor to Ki for human 5HT2B receptor
[23] = species: Homo sapiens; assay: Selectivity ratio of Ki for human 5HT5A receptor to Ki for human 5HT2B receptor
[24] = species: Homo sapiens; assay: Selectivity ratio of Ki for human 5HT6 receptor to Ki for human 5HT2B receptor
[25] = species: Homo sapiens; assay: Selectivity ratio of Ki for human 5HT7 receptor to Ki for human 5HT2B receptor

Chain of 5-hydroxytryptamine receptor 2B (Mus musculus) (Q02152 whole entry): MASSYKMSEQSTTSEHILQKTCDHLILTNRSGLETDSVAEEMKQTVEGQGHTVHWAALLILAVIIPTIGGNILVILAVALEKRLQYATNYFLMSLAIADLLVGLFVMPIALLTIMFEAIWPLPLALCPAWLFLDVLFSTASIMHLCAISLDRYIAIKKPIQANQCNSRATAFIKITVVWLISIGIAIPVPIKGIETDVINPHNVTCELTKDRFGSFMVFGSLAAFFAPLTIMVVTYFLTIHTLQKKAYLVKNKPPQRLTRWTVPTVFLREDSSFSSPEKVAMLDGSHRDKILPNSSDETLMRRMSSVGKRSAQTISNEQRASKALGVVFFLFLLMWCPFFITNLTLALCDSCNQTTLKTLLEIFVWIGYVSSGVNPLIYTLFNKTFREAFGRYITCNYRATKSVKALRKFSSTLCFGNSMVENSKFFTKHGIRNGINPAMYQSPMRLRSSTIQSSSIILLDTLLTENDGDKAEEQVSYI
Chain of Histamine H1 receptor (Homo sapiens) (P35367 whole entry): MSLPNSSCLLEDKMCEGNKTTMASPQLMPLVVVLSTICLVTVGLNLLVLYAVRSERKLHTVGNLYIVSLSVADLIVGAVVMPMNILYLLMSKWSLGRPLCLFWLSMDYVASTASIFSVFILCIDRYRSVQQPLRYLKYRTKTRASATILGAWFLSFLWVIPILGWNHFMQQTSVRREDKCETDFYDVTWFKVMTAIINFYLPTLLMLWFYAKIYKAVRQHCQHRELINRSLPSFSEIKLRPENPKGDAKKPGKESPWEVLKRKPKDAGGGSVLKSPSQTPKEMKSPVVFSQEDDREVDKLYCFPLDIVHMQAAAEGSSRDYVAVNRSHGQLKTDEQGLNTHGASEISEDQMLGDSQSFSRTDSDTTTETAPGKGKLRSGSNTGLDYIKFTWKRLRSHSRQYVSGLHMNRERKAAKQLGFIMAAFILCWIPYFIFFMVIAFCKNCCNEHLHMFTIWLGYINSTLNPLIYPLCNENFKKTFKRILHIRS
Chain of 5-hydroxytryptamine receptor 2A (Homo sapiens) (P28223 whole entry): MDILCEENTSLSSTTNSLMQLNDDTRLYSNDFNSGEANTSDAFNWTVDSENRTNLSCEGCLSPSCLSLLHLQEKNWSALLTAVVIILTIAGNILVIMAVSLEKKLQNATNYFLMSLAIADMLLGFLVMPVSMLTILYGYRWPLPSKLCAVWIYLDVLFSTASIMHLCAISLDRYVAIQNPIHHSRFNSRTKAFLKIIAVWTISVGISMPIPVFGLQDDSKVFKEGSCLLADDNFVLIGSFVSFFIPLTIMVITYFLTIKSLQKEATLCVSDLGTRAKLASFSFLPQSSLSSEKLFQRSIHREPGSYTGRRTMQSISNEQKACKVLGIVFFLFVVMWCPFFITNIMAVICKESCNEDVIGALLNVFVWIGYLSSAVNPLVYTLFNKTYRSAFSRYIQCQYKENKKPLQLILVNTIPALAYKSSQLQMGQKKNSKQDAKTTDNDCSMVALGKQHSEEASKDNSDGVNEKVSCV
Chain of 5-hydroxytryptamine receptor 4 (Homo sapiens) (Q13639 whole entry): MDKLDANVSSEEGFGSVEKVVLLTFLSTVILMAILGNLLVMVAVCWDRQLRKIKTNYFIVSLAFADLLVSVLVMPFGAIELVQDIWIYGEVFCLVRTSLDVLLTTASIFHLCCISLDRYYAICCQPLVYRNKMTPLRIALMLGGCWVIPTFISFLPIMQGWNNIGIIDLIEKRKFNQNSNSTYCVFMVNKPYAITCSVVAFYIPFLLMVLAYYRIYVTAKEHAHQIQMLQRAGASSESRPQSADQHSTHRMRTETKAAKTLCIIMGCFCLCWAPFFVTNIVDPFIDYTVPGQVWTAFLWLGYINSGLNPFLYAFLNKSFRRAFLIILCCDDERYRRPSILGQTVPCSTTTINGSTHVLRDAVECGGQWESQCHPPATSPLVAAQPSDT
Chain of 5-hydroxytryptamine receptor 7 (Homo sapiens) (P34969 whole entry): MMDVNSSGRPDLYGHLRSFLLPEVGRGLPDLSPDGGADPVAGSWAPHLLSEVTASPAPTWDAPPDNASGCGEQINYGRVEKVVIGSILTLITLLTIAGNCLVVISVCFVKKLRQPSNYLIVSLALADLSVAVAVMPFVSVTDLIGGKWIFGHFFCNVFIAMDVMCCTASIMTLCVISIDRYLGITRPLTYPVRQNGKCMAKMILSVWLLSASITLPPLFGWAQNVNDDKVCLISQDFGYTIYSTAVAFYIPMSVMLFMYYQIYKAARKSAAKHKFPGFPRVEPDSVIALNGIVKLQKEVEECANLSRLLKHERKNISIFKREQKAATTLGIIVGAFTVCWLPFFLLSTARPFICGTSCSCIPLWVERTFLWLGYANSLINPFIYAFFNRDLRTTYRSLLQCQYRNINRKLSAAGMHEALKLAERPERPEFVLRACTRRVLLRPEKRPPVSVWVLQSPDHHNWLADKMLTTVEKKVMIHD
Chain of 5-hydroxytryptamine receptor 6 (Homo sapiens) (P50406 whole entry): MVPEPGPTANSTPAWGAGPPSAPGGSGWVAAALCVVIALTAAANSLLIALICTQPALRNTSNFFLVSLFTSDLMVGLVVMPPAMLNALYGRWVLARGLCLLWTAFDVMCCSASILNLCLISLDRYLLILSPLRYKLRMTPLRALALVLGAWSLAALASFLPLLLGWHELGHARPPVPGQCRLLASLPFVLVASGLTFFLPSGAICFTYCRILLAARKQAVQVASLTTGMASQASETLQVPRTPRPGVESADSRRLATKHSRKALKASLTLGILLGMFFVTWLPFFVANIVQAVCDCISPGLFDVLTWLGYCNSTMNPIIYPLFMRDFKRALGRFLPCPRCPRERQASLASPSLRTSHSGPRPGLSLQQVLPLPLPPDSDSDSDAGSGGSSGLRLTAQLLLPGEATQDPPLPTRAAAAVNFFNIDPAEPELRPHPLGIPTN
Chain of 5-hydroxytryptamine receptor 5A (Homo sapiens) (P47898 whole entry): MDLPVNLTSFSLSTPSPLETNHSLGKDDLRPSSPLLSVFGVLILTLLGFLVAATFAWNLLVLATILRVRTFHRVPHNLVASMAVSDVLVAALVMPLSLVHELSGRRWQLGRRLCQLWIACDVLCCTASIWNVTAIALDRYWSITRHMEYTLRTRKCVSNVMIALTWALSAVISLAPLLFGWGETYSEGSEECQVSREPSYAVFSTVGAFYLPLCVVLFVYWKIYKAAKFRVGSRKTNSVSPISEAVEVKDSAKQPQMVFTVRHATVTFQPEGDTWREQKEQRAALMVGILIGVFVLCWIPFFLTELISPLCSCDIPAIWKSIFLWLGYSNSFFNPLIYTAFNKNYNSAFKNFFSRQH
Chain of 5-hydroxytryptamine receptor 1E (Homo sapiens) (P28566 whole entry): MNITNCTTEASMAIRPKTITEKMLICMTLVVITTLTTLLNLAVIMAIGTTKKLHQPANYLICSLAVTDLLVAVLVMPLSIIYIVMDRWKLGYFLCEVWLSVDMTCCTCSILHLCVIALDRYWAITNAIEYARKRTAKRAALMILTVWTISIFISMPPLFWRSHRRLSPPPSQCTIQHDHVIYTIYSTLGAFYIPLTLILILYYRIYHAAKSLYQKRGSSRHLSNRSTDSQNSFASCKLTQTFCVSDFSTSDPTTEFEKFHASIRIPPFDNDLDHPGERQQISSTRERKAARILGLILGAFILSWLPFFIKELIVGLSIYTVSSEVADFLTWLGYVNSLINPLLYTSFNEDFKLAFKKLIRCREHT
Chain of 5-hydroxytryptamine receptor 1D (Homo sapiens) (P28221 whole entry): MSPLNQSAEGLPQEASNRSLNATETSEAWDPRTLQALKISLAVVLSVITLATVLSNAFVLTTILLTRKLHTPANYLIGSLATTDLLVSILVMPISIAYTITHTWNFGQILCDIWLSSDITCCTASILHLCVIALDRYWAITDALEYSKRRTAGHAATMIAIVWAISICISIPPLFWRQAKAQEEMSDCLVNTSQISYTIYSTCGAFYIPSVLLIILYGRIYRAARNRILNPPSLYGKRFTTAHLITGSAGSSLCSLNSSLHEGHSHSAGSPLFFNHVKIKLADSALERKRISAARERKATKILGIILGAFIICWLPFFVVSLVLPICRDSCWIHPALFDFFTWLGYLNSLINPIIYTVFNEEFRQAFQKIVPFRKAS
Chain of 5-hydroxytryptamine receptor 1B (Homo sapiens) (P28222 whole entry): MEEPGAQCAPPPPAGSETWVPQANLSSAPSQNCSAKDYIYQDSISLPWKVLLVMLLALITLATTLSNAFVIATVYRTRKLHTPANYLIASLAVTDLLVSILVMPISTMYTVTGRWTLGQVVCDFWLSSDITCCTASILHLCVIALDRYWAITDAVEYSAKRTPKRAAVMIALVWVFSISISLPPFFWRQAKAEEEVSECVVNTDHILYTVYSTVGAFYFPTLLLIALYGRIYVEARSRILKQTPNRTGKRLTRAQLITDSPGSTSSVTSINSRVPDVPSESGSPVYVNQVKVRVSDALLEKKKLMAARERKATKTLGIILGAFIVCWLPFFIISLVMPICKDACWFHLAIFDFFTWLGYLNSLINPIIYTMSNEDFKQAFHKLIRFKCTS
Chain of Kappa-type opioid receptor (Homo sapiens) (P41145 whole entry): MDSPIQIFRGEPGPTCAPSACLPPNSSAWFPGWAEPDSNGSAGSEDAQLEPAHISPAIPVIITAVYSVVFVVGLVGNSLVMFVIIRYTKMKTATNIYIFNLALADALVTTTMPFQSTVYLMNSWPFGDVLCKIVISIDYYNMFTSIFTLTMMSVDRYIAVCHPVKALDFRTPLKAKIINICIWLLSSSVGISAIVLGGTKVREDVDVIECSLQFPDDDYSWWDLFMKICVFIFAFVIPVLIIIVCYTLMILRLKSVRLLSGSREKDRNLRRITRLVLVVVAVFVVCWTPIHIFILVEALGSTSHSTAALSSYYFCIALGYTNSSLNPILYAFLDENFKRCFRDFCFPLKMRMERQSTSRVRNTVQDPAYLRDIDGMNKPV

- Activity [1]: Active
- Activity [2]: 678 nM
- Activity [3]: 3.71 µM
Structure (SMILES): NC(=O)C1CSC(c2ccccc2O)=N1 (stereo not drawn)

- Activity [1]: inactive
- Activity [4]: inactive
- Activity [5]: inactive
- Activity [6]: inactive
- Activity [7]: inactive
- Activity [8]: inactive
- Activity [9]: inactive
- Activity [10]: inactive
- Activity [11]: inactive
- Activity [12]: inactive
- Activity [13]: inactive
- Activity [14]: inactive
- Ratio Ki [15]: 20
- Ratio Ki [16]: 20
- Ratio Ki [17]: 20
- Ratio Ki [18]: 20
- Ratio Ki [19]: 20
- Ratio Ki [20]: 20
- Ratio Ki [21]: 20
- Ratio Ki [22]: 20
- Ratio Ki [23]: 20
- Ratio Ki [24]: 20
- Ratio Ki [25]: 20
Structure (SMILES): C[C@@H]1SC(c2ccccc2O)=N[C@@H]1CO

- Activity [1]: Active
Structure (SMILES): OC[C@@H]1CSC(c2ccccc2O)=N1

- Activity [2]: 517 nM
Structure (SMILES): NC(=O)c1csc(-c2ccccc2O)n1
